Assay outcomes (PubChem BioAssay)
IDH1 mut inh – IDH1 R132H (human) inhibition. O75874. IDH1 R132H reductase, diaphorase/resazurin fluorescence, 60 min. inhibition, % at 10 µM. hit rate 0.18% among 70,000; in the data active = inhibition above about 34%; inconclusive = no clear call, values can overlap the other calls; inactive = below about 11%;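 also: 0% = DMSO and 100% = no enzyme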
KDM4C inh – inhibitors of human demethylase GASC-1 KDM4C | Q9H3R0 | GST-KDM4C 2-372, H3K9me3 peptide, LANCE TR-FRET | inhibition, % at 12.5 µM | hit rate 0.15% among 96,000 | AID 720574;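 active = mean replicate inhibition above about 25%, with at least 55% of replicates also reaching it, limit read from the data, passing the limit was not always enough; inconclusive = only one of those two conditions met; inactive = neither condition met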
Target sequence (Q9H3R0 2-372 limits assumed): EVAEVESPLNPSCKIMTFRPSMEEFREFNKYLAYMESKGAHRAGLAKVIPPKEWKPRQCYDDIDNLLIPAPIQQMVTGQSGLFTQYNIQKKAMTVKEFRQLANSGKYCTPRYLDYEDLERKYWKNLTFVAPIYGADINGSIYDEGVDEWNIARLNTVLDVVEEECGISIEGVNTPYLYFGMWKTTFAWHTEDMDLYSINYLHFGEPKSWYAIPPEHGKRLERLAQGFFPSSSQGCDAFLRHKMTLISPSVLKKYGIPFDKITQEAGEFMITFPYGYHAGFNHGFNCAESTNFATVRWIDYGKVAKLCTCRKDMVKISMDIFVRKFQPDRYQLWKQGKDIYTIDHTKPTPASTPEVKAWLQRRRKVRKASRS
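Assay system: GST-GASC-1 enzyme fragment 2-372 | Amount: 10 nM enzyme | Medium: HEPES buffer, pH 7.5, plus ascorbate | Reagent: H3K9me3 peptide substrate, Fe(II), 2-oxoglutarate | Doses: Single-point compound screen | Incubation: 30 min demethylation and 1 h detection at room temperature | Measured by: LANCE TR-FRET, excitation 340 nm, emissions 618 and 671 nm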
T cruzi growth-1 – blocks T. cruzi growth in NIH3T3 culture. T. cruzi beta-gal in NIH3T3, GalScreen luminescence, 90 h. inhibition, % at 8.34 µM. hit rate 5.9% among 77,000. AID 624255;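 active = mean inhibition above about 93%, with at least 55% of replicates each passing it, limit read from the data, passing the limit was not always enough; inconclusive = only one of those two conditions holds; inactive = neither condition holds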
T cruzi growth-2 – inhibitors of T. cruzi proliferation. shares compounds with T cruzi growth-1. T. cruzi beta-gal in NIH3T3, GalScreen luminescence, 90 h. inhibition, % at 8.35 µM. hit rate 72% among 5,600. AID 651739;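 active = mean replicate inhibition above about 95% and at least 55% of replicates individually reaching it, limit read from the data; inconclusive = only one of the two criteria is met; inactive = neither criterion is met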
T cruzi growth-3 – blocks T. cruzi growth in NIH3T3 host cells | hit rate 21% among 5,600 | inhibition, % at 2.09 µM | shares compounds with T cruzi growth-1 | T. cruzi beta-gal in NIH3T3, GalScreen luminescence, 90 h;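 active = mean inhibition above about 95%, with at least 55% of replicates also reaching it, limit read from the data; inconclusive = meets just one of the two conditions; inactive = meets neither condition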;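 also: plate controls were neutral control median for no effect and positive control median for full effect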
NIH3T3 tox – kills mouse NIH/3T3 fibroblasts | shares compounds with T cruzi growth-1 | NIH/3T3 viability, CellTiter-Glo ATP luminescence, 90 h | hit rate 14% among 5,600 | cytotoxicity (signal decrease), % at 8.35 µM | AID 651742;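 active = mean signal decrease across replicates above about 35% based on untreated-well scatter, with enough replicates individually passing, limit read from the data; inconclusive = no rule stated though some were filed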;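 also: 0% = median of neutral control wells and 100% = median of positive control wells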
NIH3T3 tox 2 – NIH/3T3 (mouse) viability loss; shares compounds with T cruzi growth-1; NIH/3T3 viability, CellTiter-Glo ATP luminescence, 90 h; inhibition, % at 24.9 µM; hit rate 56% among 5,600; AID 651744;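 active = mean loss of cell viability signal at or above a set limit, and enough replicates individually reaching it; inconclusive = meets only the mean limit or only the replicate share; inactive = meets neither condition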;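 also: 0% = median of neutral control wells and 100% = median of positive control wells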
* = called active by the depositor; u = inconclusive; x = no result given. Shown is part of a subset that was picked to be rich in hits.

SMILES | IDH1 mut inh | KDM4C inh | T cruzi growth-1 | T cruzi growth-2 | T cruzi growth-3 | NIH3T3 tox | NIH3T3 tox 2
C[C@@H]1CN([C@@H](C)CO)C(=O)c2cccc(NC(=O)c3ccncc3)c2O[C@H]1CN(C)Cc1ccccc1 | x | -0.5 | 63.9 | x | x | x | x
O=C(c1ccc(F)cc1)N1CCCCN2[C@H](C1)[C@@H](c1ccc(/C=C/c3ccccc3)cc1)[C@@H]2CO | x | -0.7 | 98.8* | 108.9* | 78.7 | 33.1 | 31.7*
COc1ccc(S(=O)(=O)N2CCC(C(=O)Nc3ccc(NC(C)=O)cc3)CC2)cc1OC | 0.3 | x | x | x | x | x | x
COc1ccccc1-c1cnc2c(c1)C(=O)N([C@H](C)CO)C[C@H](C)[C@@H](CN(C)C)O2 | -0.6 | 2.8 | x | x | x | x | x
C[C@H]1CN([C@@H](C)CO)C(=O)c2cccc(NC(=O)c3ccc(-c4nccs4)cc3)c2O[C@@H]1CN(C)Cc1ccc(C(F)(F)F)cc1 | -0.7 | -2.4 | 109.3* | 94.8 | 87.0 | -4.4 | 83.7*
O=C(C[C@@H]1C[C@H]2c3cc(NS(=O)(=O)c4ccc(F)cc4)ccc3O[C@H]2[C@H](CO)O1)NCc1ccc(Oc2ccccc2)cc1 | 0.0 | -1.9 | 46.9 | x | x | x | x
CC(C)NC(=O)N(C)C[C@@H]1OCCCC[C@H](C)Oc2ccc(NC(=O)Nc3ccc(C(F)(F)F)cc3)cc2C(=O)N([C@H](C)CO)C[C@@H]1C | 1.2 | -0.5 | 99.7* | 99.7* | 1.1 | 12.1 | 13.8
COc1ccc(C(=O)O[C@H]2CC(C)=CCC3(C)CC[C@@](O)(C(C)C)[C@H]23)cc1 (some centres undefined) | -0.4 | x | x | x | x | x | x
CC(C)NC(=O)N1CCCCN2[C@H](CO)[C@H](c3ccc(C#C[C@@H](C)O)cc3)[C@@H]2C1 | x | 0.7 | 68.1 | x | x | x | x
C[C@@H]1CN([C@H](C)CO)C(=O)c2cccc(NC(=O)Nc3ccc(C(F)(F)F)cc3)c2O[C@H]1CN(C)S(=O)(=O)c1ccc(F)cc1 | 6.4 | -5.2 | u | 107.8* | 33.8 | 9.8 | 39.3*
CC(Sc1ncnc2sc(-c3ccccc3)cc12)C(=O)Nc1cc(Cl)ccc1Cl (centres undefined) | 0.2 | x | x | x | x | x | x
COc1ccc(Cl)cc1NC(=O)CSc1nnc(-c2cccc(C)c2)n1C | -0.2 | x | x | x | x | x | x
C[C@H](CO)N1C[C@H](C)[C@H](CN(C)C(=O)Cc2ccncc2)Oc2cc(C#CC3CCCC3)ccc2S1(=O)=O | x | -0.2 | 116.3* | 108.7* | 62.9 | 33.5 | 33.3*
COc1ccc(-c2ccc3c(c2)[C@@H]2[C@@H](CCN2C(=O)Cc2cccnc2)[C@@H](CO)N3C)cc1 | x | 1.6 | 80.8 | x | x | x | x
CCCC#Cc1ccc([C@@H]2[C@H](C#N)N(C(=O)C3CC3)[C@H]2CO)cc1 | x | -0.7 | 97.7* | 107.2* | 108.4* | 17.6 | 7.0
COc1cccc(NC(=O)CN(C)S(=O)(=O)c2ccc3ccccc3c2)c1 | -0.5 | x | x | x | x | x | x
CCCC#Cc1ccc([C@H]2[C@@H](C#N)N(C(=O)C3CCC3)[C@H]2CO)cc1 | x | 0.0 | 92.6 | x | x | x | x
C[C@H]1CN([C@@H](C)CO)S(=O)(=O)c2ccc(-c3cccnc3)cc2O[C@@H]1CN(C)C(=O)c1cccc(F)c1 | 8.1 | 10.4 | 45.2 | x | x | x | x
C[C@@H]1CN([C@H](C)CO)S(=O)(=O)c2ccc(C#Cc3ccccc3)cc2O[C@@H]1CN(C)S(=O)(=O)c1ccccc1F | -0.3 | -1.5 | 122.4* | 104.8* | 105.7* | 25.0 | 52.1*
S=C(NCC1CCCO1)Nc1cnn(Cc2ccc(Cl)cc2)c1 (centres undefined) | 0.3 | x | x | x | x | x | x
COc1ccc(S(=O)(=O)N(C)C[C@@H]2Oc3ncc(C#Cc4ccccc4)cc3C(=O)N([C@H](C)CO)C[C@@H]2C)cc1 | -1.3 | 0.0 | 109.3* | 100.6* | 33.3 | -3.8 | 63.1*
Cc1ccccc1-c1nnc(SCC(=O)Nc2cccc(Br)c2)n1C | -0.4 | x | x | x | x | x | x
COc1cccc(S(=O)(=O)Nc2ccc3c(c2)[C@H]2C[C@H](CC(=O)NCc4cccc(F)c4)O[C@H](CO)[C@H]2O3)c1 | -0.4 | -0.4 | 58.3 | x | x | x | x
COc1ccc(N2C(=O)CC(SCC(=O)Nc3ccc(F)cc3)C2=O)cc1 (centres undefined) | -0.6 | x | x | x | x | x | x
COc1ccc(NC(=O)Nc2ccc3c(c2)C(=O)N([C@H](C)CO)C[C@H](C)[C@@H](CN(C)C(=O)Nc2ccc(C(F)(F)F)cc2)OCCCC[C@@H](C)O3)cc1 | x | 0.0 | 112.3 | x | x | x | x
